High-throughput results (PubChem BioAssay)
RGS4 act: potentiators or activators of RGS4. HEK293 M3R/inducible RGS4, carbachol calcium flux Fluo4; hits give low values. B-score at 10 µM. hit rate 0.92% among 310,000;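 active means B-score of the integrated calcium signal more than 4 SD below the library mean, with starting fluorescence not abnormally high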;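 further: negative B-score means reduced calcium response which marks RGS4 activation or potentiation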
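test system = HEK293 cells with stable M3R and inducible RGS4 | schedule = recording 10 s baseline at 1 Hz, 100 s post-agonist | technique = Fluo4-AM (2 µM) calcium-flux fluorescence, kinetic read | measure = Agonist-evoked peak-minus-minimum fluorescence over baseline, integrated ratio, B score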
RGS4 inh: inhibitors of human RGS4 | P49798 | HEK293 M3R/RGS4 inducible, Fluo-4 calcium flux; hits give high values; triggered by carbachol at its EC20 | B-score at 10 µM | hit rate 0.45% among 310,000;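 active means B-score, a plate-corrected calcium signal, over three deviations above library mean, with baseline fluorescence within five deviations of library mean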;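 further: RGS4 expression induced by doxycycline in cells with stable M3 receptor; B-score is computed from the integrated fluorescence ratio over baseline after carbachol; higher B-score means a larger calcium signal and so more RGS4 inhibition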
Target sequence (P49798 whole entry, looked up): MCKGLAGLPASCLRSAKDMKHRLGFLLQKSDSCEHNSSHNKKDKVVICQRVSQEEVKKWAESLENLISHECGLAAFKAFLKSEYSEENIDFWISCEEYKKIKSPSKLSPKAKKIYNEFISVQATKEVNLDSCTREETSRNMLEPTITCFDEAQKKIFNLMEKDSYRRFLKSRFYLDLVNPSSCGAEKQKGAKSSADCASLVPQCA
MrgX1 ag: human MrgX1 receptor agonism, primary screen; hit rate 0.44% among 310,000; B-score at 10 µM; Q96LB2; MrgX1-HEK293 cells, Fluo-4 calcium fluorescence, agonist mode; hits give high values;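 active means calcium response B-score plate-corrected fluorescence ratio at least 3 library SD, with starting fluorescence B-score inside 5 SD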
Target sequence (Q96LB2 whole entry, looked up): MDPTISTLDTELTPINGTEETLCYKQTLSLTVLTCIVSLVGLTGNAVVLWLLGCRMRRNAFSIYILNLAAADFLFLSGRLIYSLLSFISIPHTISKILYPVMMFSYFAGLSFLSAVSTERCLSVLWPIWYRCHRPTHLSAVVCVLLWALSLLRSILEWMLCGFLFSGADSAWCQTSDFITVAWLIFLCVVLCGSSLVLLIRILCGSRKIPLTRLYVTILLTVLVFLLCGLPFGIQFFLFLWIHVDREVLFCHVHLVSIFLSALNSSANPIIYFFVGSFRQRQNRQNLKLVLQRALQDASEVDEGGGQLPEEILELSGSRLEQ
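Assay system: stable human MrgX1 HEK293 cell line. Quantity: 15,000 cells per well. Schedule: cells plated overnight, dye loaded 0.5 h 37 °C, 0.5 h room temperature. Detection: Fluo-4 NW calcium-flux fluorescence, kinetic read. Read-out basis: peak-minus-minimum fluorescence over baseline, converted to B scores. Control set: positive and negative control wells on each plate.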
MrgX1 antag: human MrgX1 receptor antagonism, primary screen. Q96LB2. MRGX1-HEK293 calcium flux, Fluo-4, BAM8-22 antagonism; hits give low values. B-score at 10 µM. hit rate 1.3% among 310,000. AID 588676;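 active means calcium-response B-score plate-corrected more than 3 library SD below zero, starting fluorescence within 5 deviations, no agonist response on first addition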;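 further: peak minus trough fluorescence over baseline after final BAM8-22 challenge near maximal dose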
MrgX1 allo act: human MrgX1 positive allosteric modulation, primary screen; MrgX1-HEK293, Fluo-4 calcium flux, FDSS; hits give high values; hit rate 0.63% among 310,000; B-score at 10 µM; AID 588675; Q96LB2;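 active means plate-corrected calcium response at least 3 library SD above typical, normal starting fluorescence, not activating the receptor alone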;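 further: compound read alongside a low EC10 to EC30 dose of BAM8-22 agonist; peak minus trough fluorescence over baseline measured at the second addition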
MrgX1 allo conf: reconfirmed allosteric activator of human MrgX1 receptor; hit rate 13% among 1,200; shares compounds with MrgX1 allo act; AID 602413; activation (ratio percentage), % at 10 µM; MrgX1-HEK293, Fluo-4 calcium fluorescence, FDSS;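 active means ratio at least 3 SD above the weak peptide control, stable starting fluorescence, no direct agonism earlier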;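 further: compound followed by low BAM8-22 agonist challenge near EC20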
HEK293 Ca flux: MrgX1 antagonist counter-screen hit in parental HEK293 cells | fluorescence ratio F(max-min)/F0 at 10 µM | AID 624111 | hit rate 2% among 4,000 | shares compounds with MrgX1 antag | Fluo-4 calcium fluorescence, FDSS;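 active means duplicate-averaged calcium fluorescence ratio at least three times the standard deviation of buffer wells, a nonspecific response in parental cells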
HEK293 Ca counter: counter-screen for MrgX1 allosteric activators: effect in parental HEK293 cells. parental HEK293 calcium flux, Fluo-4 fluorescence ratio; hits give high values. AID 624114. fluorescence ratio F(max-min)/F0 at 10 µM. shares compounds with MrgX1 antag. hit rate 0.4% among 4,000;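 active means calcium fluorescence ratio, averaged over duplicates, at least 3 SD of the buffer-well ratio, meaning a nonspecific response in receptor-free cells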;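 further: untransfected parental HEK293 lacking MrgX1 used as counterscreen for MrgX1 allosteric activators; fluorescence change taken during the second addition on a kinetic imager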
HEK293 Ca cntr2: MrgX1 activator counter-screen hit in parental HEK293 cells. fluorescence ratio F(max-min)/F0 at 10 µM. Fluo-4 calcium fluorescence (FDSS); hits give high values. AID 624115. shares compounds with MrgX1 antag. hit rate 8.7% among 4,000;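 active means calcium fluorescence ratio at least three times the spread of buffer wells, meaning a non-specific response in parental cells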
Starred values were filed as active, the others as inactive; i = inactive; · = not tested or not shown; ! = not confirmed by another sample. Most compounds without a hit are left out; they make up all but 3.5% or so of the library.

SMILES	RGS4 act	RGS4 inh	MrgX1 ag	MrgX1 antag	MrgX1 allo act	MrgX1 allo conf	HEK293 Ca flux	HEK293 Ca counter	HEK293 Ca cntr2
COc1ccc(-c2cc(C(=O)NCc3ccco3)c3ccccc3n2)cc1	i	i	i	i	i	·	·	·	·
O=C1CSC(c2ccccn2)N1c1ccc(C(F)(F)F)cc1 (stereo not drawn)	i	i	i	i	i	·	·	·	·
CSc1ccccc1OCc1cc(C(=O)NC2CCc3ccccc32)no1 (stereo not drawn)	i	i	i	i	i	·	·	·	·
CC(C)(C)c1nnc(NC(=O)CCS(=O)(=O)c2ccccc2)s1	i	i	i	i	43*	i	i	i	i
O=C1CN(C(=O)CNCc2ccccc2Cl)c2ccccc2N1	i	i	i	i	i	·	·	·	·
CC(C)c1ccc(-c2csc3ncnc(N4CCN(C)CC4)c23)cc1	i	i	i	i	7.3*	i	i	i	i
COC1(c2cc(-c3ccccc3)nc(N)n2)CCCCC1	i	i	i	i	31*	28%*	i	i	i
COC(=O)C(CC(=O)c1ccc(Cl)cc1)c1ccc(C(C)C)cc1 (stereo not drawn)	i	i	i	i	7.1*	i	i	i	i
CCN1CCN(c2nc(C)c3c(n2)CC(C)CC3=O)CC1 (stereo not drawn)	i	i	i	i	8*	i	i	i	i
CC(NS(=O)(=O)c1ccccc1)C(=O)Nc1ccc2c(c1)OCCO2 (stereo not drawn)	i	i	i	i	i	·	·	·	·
CCc1cc2ccc(OC)cc2nc1SCC(=O)N1CCN(C(=O)c2ccco2)CC1	i	i	i	i	6.6*	i	i	i	i
O=C(Cn1nc(Br)nc1Br)c1ccccc1	i	i	i	i	i	·	·	·	·
Cc1nc2cc3sc(C)nc3cc2s1	i	i	i	i	i	·	·	·	·
Cc1cc(C)n2c(SCC(=O)Nc3ccc(F)cc3F)nnc2n1	i	i	i	i	i	·	·	·	·
COC(=O)c1cc(C#N)c(SCc2ccccc2)nc1C	i	i	i	i	6.9*	i	i	i	i
Cc1ccc(Nc2nnc(SCC3CCCCO3)s2)cc1 (stereo not drawn)	i	i	i	i	8.5*	i	i	i	i
Nc1ccc2nc(SCc3cccc(F)c3)sc2c1	i	i	i	i	9.2*	i	i	i	i
CCC1(CC)Cc2ccccc2C(N)=C1C#N	i	i	i	i	15*	i	i	i	i
COc1cc(NC(=O)C2CCCC2)c(OC)cc1Cl	i	i	i	i	6.6*	i	i	i	i
CC(=O)NC1C(Oc2ccccc2C)OC2COC(c3ccco3)OC2C1O (stereo not drawn)	i	i	i	i	i	·	·	·	·
O=C(NC1CC1)C1CC(=O)N(c2ccc(F)cc2)C1 (stereo not drawn)	i	i	i	i	i	·	·	·	·
Nc1ccc(OCc2ccccc2)cc1	i	i	i	i	i	·	·	·	·
Oc1ccc(C2CNCCc3c2cc(O)c(O)c3Cl)cc1 (stereo not drawn)	i	i	i	i	6.7*!	i	i	i	i
Cc1cc(NC(=O)CSc2nnc(-c3ccco3)n2Cc2ccco2)no1	i	i	i	i	i	·	·	·	·
O=C(NCCCNC(=O)c1ccc(-c2cc(Cl)ccc2Cl)o1)c1cnccn1	i	i	i	i	18*	20%*	i	i	i
SMILES	RGS4 act	RGS4 inh	MrgX1 ag	MrgX1 antag	MrgX1 allo act	MrgX1 allo conf	HEK293 Ca flux	HEK293 Ca counter	HEK293 Ca cntr2
CC12CCC(C(=O)Nc3nc4ccccc4s3)(OC1=O)C2(C)C (stereo not drawn)	i	i	i	i	29*	2.1%*	i	i	i
CCOC(=O)c1c(CN(CC)CC)n(C)c2cc(Br)c(O)cc12	i	i	i	i	6.9*	i	i	i	i
CNc1nc(Sc2ccccc2)cc(C(F)(F)F)n1	i	i	i	i	22*	i	i	i	i
Cc1ccccc1CC1(CO)CCCN(C(=O)c2ccc(F)cc2)C1 (stereo not drawn)	i	i	i	i	10*	i	i	i	i
COc1ccc(Br)cc1CNC(=O)C1CCN(c2nnc(N3CCCC3=O)s2)CC1	i	i	i	i	i	·	·	·	·
CNc1nc2[nH]c(=O)c3c(c2s1)OC(N)=C(C#N)C3c1cccc(F)c1 (stereo not drawn)	i	i	i	i	17*	i	i	i	i
COc1ccc(C2=CC(c3sccc3C)n3nnnc3N2)cc1 (stereo not drawn)	i	i	i	i	i	·	·	·	·
OC(CN1CCCCC1)Cn1c2ccc(Cl)cc2c2cc(Cl)ccc21 (stereo not drawn)	i	i	i	i	6.7*	i	i	i	i
Cc1ccc(NC(=O)C2CCCN2C(=O)OCc2ccccc2)c(O)c1 (stereo not drawn)	i	i	i	i	i	·	·	·	·
Cc1ccc(NS(=O)(=O)c2ccc(Cl)c(NC(=S)NC(=O)C3CCCCC3)c2)cc1Cl	i	i	i	i	i	·	·	·	·
O=C(Cn1ncc2c3ccccc3n(Cc3ccc(Cl)cc3)c2c1=O)NCCCN1CCCC1=O	i	i	i	i	i	·	·	·	·
CN(CCc1ccccc1)C1CCCN(S(=O)(=O)CC(F)(F)F)C1 (stereo not drawn)	i	i	i	i	i	·	·	·	·
COC(=O)CN1C(=O)C2(C(C#N)=C(N)Oc3c2c(C)nn3-c2ccccc2)c2ccccc21 (stereo not drawn)	i	i	i	i	7.4*	i	i	i	i
